Source: PubChem BioAssay (The Scripps Research Institute Molecular Screening Center)
Hits are enriched below; roughly 1% of the tested compounds scored in any of these assays.
LYPLA1 counter: counter-screen for PME1 inhibitors: inhibitors of human LYPLA1. AID 2174. O75608. inhibition, % at 5.9 µM. recombinant LYPLA1, FP-Rh probe fluorescence polarization. actives 0.16% (n = 320,000);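 active means inhibition above the mean of all tested compounds plus 3 SD, set per campaign, cut at about 14% in these data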;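 further: inhibitors block serine hydrolase probe labeling of LYPLA1 so polarization falls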
Target sequence (O75608 whole entry, looked up): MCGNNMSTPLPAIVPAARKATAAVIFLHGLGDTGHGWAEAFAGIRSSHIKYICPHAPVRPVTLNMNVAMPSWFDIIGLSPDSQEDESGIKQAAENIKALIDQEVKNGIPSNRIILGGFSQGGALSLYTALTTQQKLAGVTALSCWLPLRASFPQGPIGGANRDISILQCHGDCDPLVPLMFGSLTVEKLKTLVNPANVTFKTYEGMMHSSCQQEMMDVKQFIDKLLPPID
procasp7 counter: activates human procaspase-7, counter-screen for procaspase-3 activators. activation, % at 8.5 µM. AID 463210. actives 0.093% (n = 330,000). recombinant procaspase-7, Ac-DEVD-pNA absorbance 405 nm; D23A/D198A/D206A triple mutant, cannot self-cleave; scale: DMSO 0, 5 µM enzyme 100. P55210;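 active means percent activation above the screen-wide mean plus 3 SD, cut at about 25% in these data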
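Assay system: Uncleavable procaspase-7 mutant enzyme / Input: 2 µM procaspase-7 mutant as dispensed / Dosing: single nominal 8.5 µM compound dose, 0.8% DMSO final / Timing: 1 h enzyme–compound preincubation and 2 h substrate reaction, both 25 °C / Detection: p-Nitroaniline absorbance at 405 nm, read at 0 and 120 min / Replication: singlicate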
PREPL inh: inhibits the human prolyl oligopeptidase-like enzyme. recombinant PREPL, fluorescence polarization activity-based probe. actives 0.68% (n = 320,000). AID 2751. Q4J6C6. inhibition, % at 5.96 µM
proCasp3 act: activates human procaspase-3 | P42574 | recombinant procaspase-3 D3A, Ac-DEVD-pNA absorbance 405 nm | activation, % at 8.5 µM | actives 0.11% (n = 330,000) | AID 463141;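 active means activation above the mean of all tested compounds plus 3 SD, cut at about 21% in these data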
Target sequence (P42574 whole entry D9A/D28A/D175A): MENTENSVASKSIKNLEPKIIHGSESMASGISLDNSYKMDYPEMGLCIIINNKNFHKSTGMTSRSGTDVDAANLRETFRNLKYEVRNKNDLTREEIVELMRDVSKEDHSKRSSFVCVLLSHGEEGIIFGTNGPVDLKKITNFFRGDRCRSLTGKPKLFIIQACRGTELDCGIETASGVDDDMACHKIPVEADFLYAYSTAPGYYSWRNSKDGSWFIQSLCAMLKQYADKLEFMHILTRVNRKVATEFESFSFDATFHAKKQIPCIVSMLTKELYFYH
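material = Procaspase-3 D3A mutant | probe or stimulus = Ac-DEVD-pNA | compound = single dose, 8.5 µM nominal compound, 0.8% DMSO | timing = 1 h preincubation, 2 h reaction | measured by = 405 nm absorbance of p-nitroaniline, reads at 0 and 120 min | benchmarks = DMSO-only low control, 5 µM PC-3 D3A high control | repeats = singlicate, each compound tested once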
LYPLA2 counter: counter-screen for PME1 inhibitors: inhibitors of human LYPLA2; O95372; recombinant LYPLA2, FP-Rh probe fluorescence polarization; inhibition, % at 5.9 µM; actives 0.38% (n = 320,000);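 active means inhibition above the screen-wide mean plus 3 SD, limit set per campaign, cut at about 26% in these data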
PREPL inh cf: confirmation of human PREPL enzyme inhibitors | shares compounds with PREPL inh | recombinant PREPL, fluorescence polarization activity probe | inhibition, % at 5.96 µM | actives 67% (n = 2,000)
Numbers stand for hits; . = inactive; / = no result given. Unless noted, no stated cut-off is given here; in the data, active means inhibition above about 43%; inactive means the rest.

SMILES | LYPLA1 counter | procasp7 counter | PREPL inh | proCasp3 act | LYPLA2 counter | PREPL inh cf
C/C(=N\NC(=O)c1cc(C)[nH]n1)C(C)(C)C | . | . | . | . | . | /
Nc1nn(-c2ccccc2)c(N)c1N=Nc1ccccc1 | . | . | 51 | . | . | 55
COc1ccc(O)c(/C=N/Nc2nc(Nc3ccccc3)nc(-n3nc(C)cc3C)n2)c1 | . | . | 44 | . | . | .
Cc1c(CCC(=O)NCCCn2ccnc2)c(=O)oc2c(C)c3oc4c(c3cc12)CCCC4 | . | . | 49 | . | . | .
CN1Cc2sc(NC(=S)NC(=O)c3ccccc3)c(C#N)c2CC1(C)C | . | . | 58 | . | . | .
Cc1ccc(NS(=O)(=O)c2cccc(C(=O)N(C)Cc3cccs3)c2)cc1 | . | . | . | . | . | /
Cc1coc2cc3oc(=O)c(CCC(=O)NCc4ccccn4)c(C)c3cc12 | . | . | . | . | . | /
O=C(CSc1cccc(C(F)(F)F)c1)Nc1ccc(N2CCOCC2)cc1 | / | . | 47 | . | / | 55
CCn1cnc2cc(NCc3ccc(OC)cc3)ccc21 | . | . | . | . | . | /
CCOc1ccc(NCc2cccn2-c2nnc(N3CCC(C(=O)NCCCN4CC(C)CC(C)C4)CC3)s2)cc1 (stereo not given) | . | . | . | . | . | /
COc1ccc(CNC(=O)Cc2c(C(=O)O)[nH]c3ccccc23)c(OC)c1 | . | . | 126 | . | . | .
CCCCCCCCN1[C@@H](CC(=O)O)c2cc(C(F)(F)F)ccc2S1(=O)=O | . | . | . | . | . | /
COc1ccc(C(=O)Nc2ccc(-c3ccc(C)o3)cc2)cc1S(=O)(=O)N1CCOCC1 | . | . | 63 | . | . | .
NNC(=O)c1oc2nc(-c3ccco3)cc(-c3ccco3)c2c1N | . | . | 47 | . | . | 57
Cc1sc2ncnc(N/N=C/c3ccccc3O)c2c1C | . | . | 66 | . | . | 65
CC1CCC(C(C)C)C(OC(=O)C[n+]2cc(-c3ccc(Cl)cc3)n3c2CCCCC3)C1 (stereo not given) | . | . | 47 | . | . | 44
O=C(C[C@@H]1C/C=C\C[C@@H](Cc2ccc(F)cc2)C(=O)OC[C@@H]2CCCN2C1=O)N[C@H](CO)Cc1ccccc1 | / | . | 48 | . | / | 54
C[C@H](CO)N1C[C@H](C)[C@@H](CN(C)S(=O)(=O)c2ccc(F)cc2)Oc2c(NC(=O)Cc3ccccc3)cccc2C1=O | / | . | 44 | . | / | .
O=C(N/N=C/c1ccccn1)c1ccc([N+](=O)[O-])cc1Cl | . | . | . | . | . | /
C[C@H]1CN([C@@H](C)CO)C(=O)c2cc(NC(=O)Nc3cccc4ccccc34)ccc2O[C@@H]1CN(C)Cc1ccc(-c2ccccc2)cc1 | / | . | 48 | . | / | 45
COc1ccc(N2CCN(c3ncnc4c3[nH]c3ccccc34)CC2)cc1 | . | . | 52 | . | . | 46
CO/N=C/c1ccc(N2CCOCC2)c([N+](=O)[O-])c1 | . | . | . | . | . | /
CC1(C)CC(CCNC(=O)c2ccc(-n3cnnn3)cc2)CC(C)(C)N1 | . | . | . | . | . | /
Fc1ccc2[nH]c3c(N4CCN(c5ccccc5)CC4)ncnc3c2c1 | . | . | 62 | . | . | 48
C[C@@H]1CN([C@H](C)CO)C(=O)c2cc(NC(=O)c3ccncc3)ccc2O[C@@H]1CN(C)C(=O)Nc1ccccc1 | / | . | . | . | / | /
SMILES | LYPLA1 counter | procasp7 counter | PREPL inh | proCasp3 act | LYPLA2 counter | PREPL inh cf
CCN1C(N(C)CCc2c[nH]c3ccccc23)=N[C@@H](c2cccc(C(F)(F)F)c2)C(C(=O)OC)=C1C | / | . | 56 | . | / | .
CC(C)[C@@H]1CN=C(N)N1C[C@@H]1CCCN1C[C@H](C)N1C[C@@H](Cc2ccccc2)N(CCc2ccc(Cl)c(Cl)c2)C1=N | / | . | 63 | . | / | 61
COc1ccc(NC(=O)Nc2cccc3c2O[C@@H](CN(C)CC2CCCCC2)[C@@H](C)CN([C@H](C)CO)C3=O)cc1 | / | . | 57 | . | / | 51
C[C@H]1CN([C@@H](C)CO)C(=O)c2cccc(NS(=O)(=O)c3ccc(Cl)cc3)c2O[C@@H]1CN(C)CC1CCCCC1 | / | . | 61 | . | / | 50
COc1ccc(OC)c(-c2oc3ccccc3c(=O)c2O)c1 | . | . | . | . | . | /
O=C(c1ccccc1)c1ccc2nc(N3CCN(C(=O)c4ccco4)CC3)c3nncn3c2c1 | . | . | . | . | . | /
COc1ccc(CN2CCC(N(CCc3ccccc3)Cc3ccccc3)CC2)c(OC)c1 | . | . | . | . | . | /
O=C(O)c1ccccc1NS(=O)(=O)c1ccc(NN=Cc2ccccc2F)c([N+](=O)[O-])c1 | / | . | 55 | . | / | 56
c1ccc(-c2nc(NCc3ccco3)c3ccccc3n2)nc1 | . | . | 47 | . | . | 47
COc1ccc(N2CCN(C(=O)CCNC(=O)c3ccc(C(C)(C)C)cc3)CC2)cc1 | . | . | . | . | . | /
O=C(Nc1ccccc1N1CCCC1)c1cccc(-c2cc3ccccc3oc2=O)c1 | . | . | 45 | . | . | .
C[C@@H]1CN([C@@H](C)CO)C(=O)Cc2cc(NC(=O)Nc3cccc4ccccc34)ccc2O[C@@H]1CN(C)S(C)(=O)=O | / | . | 45 | . | / | .
O=c1cc(-c2ccc(O)c(O)c2)oc2c1ccc1ccccc12 | . | . | 52 | . | . | .
COc1ccc(CNC(=O)Cc2c(C(=O)O)[nH]c3ccccc23)cc1 | . | . | . | . | . | /
Cc1cc(C)c2nc(C)cc(N/N=C/c3ccc(O)cc3)c2c1 | . | . | 72 | . | . | 68
COc1ccc(C=NNc2ccc(S(=O)(=O)Nc3ccccc3C(=O)O)cc2[N+](=O)[O-])c(OC)c1 | / | . | 51 | . | / | 49
COC(=O)CCC(=O)OC1(C)C(=O)C2=CN(CCN3CCOCC3)C(c3ccc(OC)cc3)=CC2=C(Br)C1=O (stereo not given) | . | . | . | . | . | /
Cc1cc(N/N=C/c2ccc(O)cc2)c2cccc(C)c2n1 | . | . | 59 | . | . | 56
Cn1c(N/N=C/c2c[nH]c3ccccc23)nc2ccccc21 | . | . | 53 | . | . | 65
COc1cccc(SCc2noc(C(=O)NC(C)C)c2C(=O)O)c1 | . | . | . | . | . | /
CC(=O)c1ccc(N(C(=O)CNC(=O)c2ccco2)C(C(=O)NC2CCCC2)c2ccco2)cc1 (stereo not given) | . | . | . | . | . | /
